High-throughput results deposited in PubChem BioAssay by several laboratories.
This is a sample that favours compounds with a hit; in the whole collection about 4.6% have one here.
MDM2 E3 inh = blocks human Mdm2 ubiquitin ligase activity; cell-based MDM2 ubiquitination luciferase reporter, 2 h; 0 = plate control, 100 = twice control, blank-subtracted; signal enhancement, % at 5 µM; 210,000 tested, 0.11% active;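 active = signal enhancement of 30% or more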;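 also: luminescence tracks abundance of the self-degrading MDM2-luciferase fusion protein; higher signal means inhibition of MDM2 E3 ligase activity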
Target sequence (Q00987 whole entry, looked up, the tested form may be a part): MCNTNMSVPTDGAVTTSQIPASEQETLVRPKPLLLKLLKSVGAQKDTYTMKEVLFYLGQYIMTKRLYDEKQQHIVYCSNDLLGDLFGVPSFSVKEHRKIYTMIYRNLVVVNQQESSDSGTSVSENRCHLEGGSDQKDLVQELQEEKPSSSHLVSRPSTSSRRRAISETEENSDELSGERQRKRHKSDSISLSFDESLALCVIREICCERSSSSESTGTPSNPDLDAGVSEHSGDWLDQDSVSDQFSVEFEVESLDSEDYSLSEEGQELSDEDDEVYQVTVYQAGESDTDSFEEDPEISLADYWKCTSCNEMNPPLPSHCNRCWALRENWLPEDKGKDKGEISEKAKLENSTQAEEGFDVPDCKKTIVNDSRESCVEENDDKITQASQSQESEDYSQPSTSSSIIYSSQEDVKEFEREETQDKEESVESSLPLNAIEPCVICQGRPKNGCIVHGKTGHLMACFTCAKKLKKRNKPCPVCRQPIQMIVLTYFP
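Buffer or medium: Cells held in DMEM | Assay system: Stable mammalian line carrying autodegrading MDM2–luciferase fusion reporter | Quantity: 2000 cells/well | Times: 4 h settle plus 2 h compound, 37 °C | Doses: One concentration, 5 µM, with 0.2% DMSO | Technique: Luminescence with SteadyLite reagent, 15 min at room temperature | Benchmarks: Plate controls and plate blanks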
p97 ATPase inh = human p97 ATPase inhibition | P55072 | recombinant p97 ATPase, Kinase-Glo ATP luminescence, 3 h | inhibition, % at 8 µM | 220,000 tested, 0.42% active | AID 1481; in the data active = inhibition above about 15%;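 also: 0% = DMSO vehicle and 100% = wells lacking enzyme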
APP 5'UTR act = APP 5'UTR luciferase reporter activation. AID 1276. activation, % at 2 µM. SH-SY5Y APP 5'UTR luciferase reporter, luminescence; zero percent = DMSO vehicle wells. 190,000 tested, 1% active;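 active = activation above a set limit, based on mean plus 3 SD of controls, cut at about 140% in these data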
NF-kB neuron act = raises NF-kB expression in human neuronal cells | AID 1239 | NF-kB reporter expression; active compounds read high | fold change at 12.5 µM | 190,000 tested, 1.6% active; in the data active = fold change above about 3.3
STAT1 activator = STAT1 signaling activation; NIH 3T3 STAT1-luciferase reporter, IFN-gamma, luminescence; 100% = IFN-gamma alone, no compound; activation (% of control), % at 5.5 µM; 200,000 tested, 2.6% active; AID 932;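 active = activation above the screen-wide mean activation plus 3 SD, cut at about 130% in these data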;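 also: raw ratio to IFN-gamma control signal so 100% means no change and 0% no light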
Wee1 stabilizer = inhibitors of human Wee1 degradation | P30291 | HeLa Luc-Wee1K328M stability, luciferase luminescence; 100% = proteasome inhibitor MG132 effect | reporter increase, % at 5 µM | 220,000 tested, 1.2% active | AID 1321;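 active = activation above the mean of all tested compounds plus 3 SD, set per screening run, cut at about 8.8% in these data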;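 also: cells exposed to compound for 20 h before luminescence read; 0% = DMSO alone and 100% = MG132 at 30 µM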
STAT1 act conf = confirmation of STAT1 signaling activators; activation (% of control), % at 5.7 µM; AID 1262; 1,200 tested, 97% active; shares compounds with STAT1 activator; NIH 3T3 STAT1-luciferase reporter, IFN-gamma potentiation, luminescence; 100% = IFN-gamma EC80 alone, no compound;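 active = activation above a set limit carried over from the earlier primary STAT1 screen, cut at about 140% in these data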;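 also: simple ratio to median IFN-gamma plus DMSO wells so 0% means no light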
NFkB act = NF-kappaB activation in STAT1 activator counter-screen. HEK293T NF-kB luciferase reporter, TNF-alpha stimulated, luminescence; 100% = TNF-alpha with vehicle only. 1,200 tested, 43% active. shares compounds with STAT1 activator. activation (% of control), % at 5.7 µM;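 active = activation above the mean of solvent-only control wells plus 3 SD, set per campaign, cut at about 130% in these data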;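 also: TNF-alpha given at a submaximal dose yielding about 80% of full reporter signal; values are well signal over median control so 100% means no change and 0% no light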
STAT3 act STAT1c = human STAT3 activation in STAT1 activator counter-screen. shares compounds with STAT1 activator. U3A cells STAT3-luciferase reporter, IL-6, luminescence; cells lack STAT1; 100 = IL-6 alone, no compound effect. activation (% of control), % at 5.7 µM. 1,200 tested, 46% active. AID 1316;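 active = activation above the solvent-only control well mean plus 3 SD, set per plate batch, cut at about 110% in these data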;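 also: 0% = no luminescence and 100% = median IL-6 plus DMSO wells; higher means more STAT3 reporter activation so hits are non-selective activators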
Active calls of the source: *; nt = no result shown.

SMILES | MDM2 E3 inh | p97 ATPase inh | APP 5'UTR act | NF-kB neuron act | STAT1 activator | Wee1 stabilizer | STAT1 act conf | NFkB act | STAT3 act STAT1c
COC(=O)Cn1cnc2ccccc2c1=O | -25 | 2 | -12 | 1.1 | 114 | -1 | nt | nt | nt
CC(C1CC1)N(Cc1ccccc1)C(=S)Nc1ccccc1Cl (centres undefined) | -28 | 3 | 3 | 1.1 | 96 | 0 | nt | nt | nt
COc1cccc(-c2cc(C(=O)N3CCN(C(c4ccccc4)c4ccccc4)CC3)no2)c1 | -6 | 0 | 13 | 1.2 | 98 | -2 | nt | nt | nt
NNC(=O)c1cc(Cl)ccc1Cl | 1 | -6 | -19 | 1.2 | 101 | -4 | nt | nt | nt
O=C(NC(=S)Nc1ccccc1O)c1ccc(-c2ccc(Cl)cc2)o1 | -4 | -1 | -15 | 1.2 | 108 | 1 | nt | nt | nt
NC(=O)c1ccsc1NC(=O)c1coc2ccccc2c1=O | -21 | 0 | 167* | 2.2 | 166* | 10* | 217* | 130 | 113*
Fc1cccc(NCc2cn3ccccc3n2)c1 | -23 | 6 | 110 | 4.2* | 169* | 2 | 194* | 130 | 113*
O=C(NCCC1=CCCCC1)c1ccc(F)cc1 | -41 | -2 | 210* | 1.1 | 166* | 0 | 200* | 107 | 102
C/C(=N\Nc1cccc([N+](=O)[O-])c1)c1cc(F)ccc1O | 2 | -1 | nt | nt | nt | -1 | nt | nt | nt
COc1ccc(NC(=O)C(=S)NC2CCCCC2)cc1 | -6 | 2 | 121 | 0.91 | 158* | 5 | 194* | 138* | 115*
Cc1ccc(/C=N/NC(=O)c2ccccn2)s1 | -28 | -6 | 122 | 2.7 | 154* | 3 | 163* | 115 | 96
Cc1ccc(COc2ccc(/C=N/O)cc2)cc1 | -29 | 2 | 89 | 6.3* | 176* | 2 | 203* | 136* | 129*
COc1ccc(NC(=O)CCN2C(=O)[C@@H]3[C@H](C2=O)[C@H]2C=C[C@@H]3C2)cc1 | 7 | 6 | nt | nt | nt | -2 | nt | nt | nt
CCCCn1cnc2c(sc3nc4c(cc32)CSC(C)(C)C4)c1=O | -22 | 1 | 166* | 3.3 | 152* | 4 | 208* | 134* | 108
NC(=O)c1ccsc1NC(=O)CSc1ccccc1F | -24 | 5 | 51 | 1.8 | 111 | 3 | nt | nt | nt
O=C(N/N=C/c1ccc(Br)s1)c1ccccc1[N+](=O)[O-] | -1 | 3 | 1 | 1.1 | 100 | -2 | nt | nt | nt
Nc1nn(-c2ccccc2)c(N)c1N=Nc1ccccc1 | -2 | 0 | 3 | 8.1* | 202* | 5 | 228* | 126 | 115*
Cc1cc(Nc2ccc(F)cc2F)n2nc(C)nc2n1 | -9 | 2 | -27 | 1.1 | 96 | 2 | nt | nt | nt
CC(C)Cn1cnc2sc3c(c2c1=N)CCCC3 | -10 | -1 | 3 | 0.88 | 95 | -2 | nt | nt | nt
O=C(NCCc1ccccc1)c1ccccc1NC(=O)C1CC=CCC1C(=O)O (centres undefined) | 4 | -1 | 36 | 1.8 | 152* | 2 | 133* | 125 | 108
COC(=O)c1ccc(COc2ccccc2/C=C(\C#N)C(=O)Nc2ccc(C)cc2)cc1 | -12 | 0 | 19 | 1.1 | 151* | 0 | 195* | 135* | 106
O=c1[nH][nH]cc1C=Nc1ccccc1Cl | -2 | 5 | -3 | 1.1 | 103 | -1 | nt | nt | nt
CC1=NN(c2ccccc2)C(=O)/C1=C\c1cn(-c2ccccc2)nc1C | -2 | 3 | 14 | 1.1 | 96 | 4 | nt | nt | nt
CC(C)(C)c1ccc(/C=C(\C#N)C(=O)NCCN2CCOCC2)cc1 | -3 | 1 | 29 | 1.1 | 96 | 4 | nt | nt | nt
CC(C)(C)c1ccc(C(=O)Nc2ccc([N+](=O)[O-])cn2)cc1 | -25 | 4 | 131 | 2.2 | 151* | 0 | 213* | 135* | 99
SMILES | MDM2 E3 inh | p97 ATPase inh | APP 5'UTR act | NF-kB neuron act | STAT1 activator | Wee1 stabilizer | STAT1 act conf | NFkB act | STAT3 act STAT1c
NC(=O)C1CCN(Cc2nc(-c3cccs3)no2)CC1 | -15 | 9 | nt | nt | nt | -1 | nt | nt | nt
COc1ccccc1NC(CC(=O)c1ccccc1)C(=O)OCC(=O)c1ccc(Br)cc1 (centres undefined) | -19 | 2 | 117 | 0.84 | 156* | 1 | 183* | 116 | 99
COc1ccc(CCNCc2ccc(OCc3ccc(Cl)nc3)c(OC)c2)cc1OC | -4 | -4 | -7 | 0.73 | 95 | 3 | nt | nt | nt
Cc1csc2c(=O)n(CCO)c(=O)[nH]c12 | -14 | -2 | nt | nt | nt | -1 | nt | nt | nt
COc1ccc2c(c1)S/C(=C\C(=O)c1ccncc1)N2C | -8 | 0 | 44 | 2.1 | 125 | 5 | nt | nt | nt
CC(C)(C)c1ccc(OCCNC(=S)NC(=O)c2cccnc2)cc1 | -5 | 9 | 8 | 0.8 | 107 | 1 | nt | nt | nt
Cc1ccc(Nc2ncnc3c2nnn3Cc2ccccc2)cc1 | 0 | -8 | nt | nt | nt | 8 | nt | nt | nt
Cc1ccc(NC(=O)N2CCCC2)cc1Cl | -23 | 3 | 31 | 1.4 | 117 | 0 | nt | nt | nt
Cc1cc(C(=O)CN2C(=O)c3ccccc3C2=O)c(C)n1Cc1cccs1 | nt | 7 | 94 | 0.94 | 161* | 2 | 193* | 107 | 110
O=C(NC(=S)Nc1ccccn1)c1ccc([N+](=O)[O-])cc1 | 13 | 2 | 127 | 2.1 | 182* | 0 | 191* | 128 | 107
NC(=O)COC(=O)CSc1ccc2ccccc2c1 | -14 | 2 | 8 | 1.1 | 103 | 3 | nt | nt | nt
CCCCC(=O)NC(NC(=S)N1CCCCCC1)C(Cl)(Cl)Cl (centres undefined) | -1 | 0 | 6 | 0.88 | 101 | 1 | nt | nt | nt
CC(C)c1ccc(N=C2NN=C(c3cccs3)CS2)cc1 | -68 | 4 | 169* | 1.1 | 153* | 5 | 195* | 126 | 111*
Cc1ccc(Nc2ncnc3c2oc2ccccc23)cc1 | -9 | 4 | 152* | 5.4* | 171* | 6 | 231* | 155* | 117*
